Assay outcomes as filed in PubChem.
KCNQ1 block: blocks the human KCNQ1 potassium channel; hit rate 1.3% among 310,000; P51787; CHO-K1 KCNQ1, FluxOR thallium flux fluorescence; active compounds read high; AID 2642; B-score at 10 µM;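 active = compounds whose thallium flux B-score, printed positive for inhibition, exceeds three library SD while starting fluorescence stays within three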;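 also: channel opened by potassium depolarization with thallium stimulus after 20 min compound exposure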
KCNQ1 pot: human KCNQ1 channel potentiation or activation. B-score at 10 µM. CHO-K1 KCNQ1, thallium flux FluxOR fluorescence; active compounds read high. P51787. hit rate 0.35% among 310,000;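 active = fluorescence ratio B-score, a plate-corrected score, at least three library SD, with initial intensity B-score within 5 SD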
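Schedule – 37 °C overnight plating, 90-min dark dye load, 20-min compound pretreatment · System – stable KCNQ1 CHO-K1 line · Probe or stimulus – thallium- and potassium-containing depolarizing buffer · Measured by – kinetic FluxOR fluorescence, 10 s baseline plus 110 s post-stimulus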
Cl transport mod: modulates chloride dependent transport by human KCC2; AID 1456; B-score of Tl+ flux slope (higher = more flux/activation; lower = inhibition) at 10 µM; hit rate 2.2% among 190,000; KCC2 cells, thallium flux FluoZin-2 fluorescence; Q9H2X9;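 active = thallium flux slope and its plate-corrected score both differing from the plate sample mean at a set confidence after two filtering rounds, in either direction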;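 also: slope of fluorescence scaled to starting intensity during 10 to 20 s after thallium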
hERG rescue: hERG (human) protection from proarrhythmic block | Q12809 | CHO-hERG, FluxOR thallium flux, dofetilide IC70 present | activation (rescue from dofetilide block), less the hit threshold, % at 10 µM | hit rate 0.51% among 310,000;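 active = activation above the mean of controls blocked by dofetilide plus 5 SD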;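 also: thallium influx through hERG after potassium depolarization seen as dye fluorescence rise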
KCNK9 inh: blocks the human KCNK9 two-pore domain potassium channel | B-score at 10 µM | hit rate 1.2% among 310,000 | AID 488922 | HEK293 KCNK9, FluxOR thallium flux fluorescence; active compounds read low;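 active = ratio B-score over 3 SD below the library mean, with starting fluorescence within 5 SD of its mean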;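 also: negative B-score means less thallium flux so channel inhibition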
Target sequence (Q9NPC2 whole entry, looked up, the tested form may be a part): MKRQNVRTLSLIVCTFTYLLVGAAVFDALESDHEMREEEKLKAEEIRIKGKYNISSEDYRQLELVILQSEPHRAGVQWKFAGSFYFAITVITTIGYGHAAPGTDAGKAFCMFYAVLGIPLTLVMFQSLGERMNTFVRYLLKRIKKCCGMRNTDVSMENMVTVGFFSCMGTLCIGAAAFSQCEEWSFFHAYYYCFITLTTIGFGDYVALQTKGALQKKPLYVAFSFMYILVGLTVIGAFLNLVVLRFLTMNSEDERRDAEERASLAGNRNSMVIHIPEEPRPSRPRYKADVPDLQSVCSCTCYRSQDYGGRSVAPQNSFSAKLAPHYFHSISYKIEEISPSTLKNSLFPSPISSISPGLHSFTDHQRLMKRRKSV
KCNK3 block: human KCNK3 channel inhibition, primary screen. O14649. CHO-KCNK3 thallium flux, FluxOR fluorescence; active compounds read low. B-score at 10 µM. hit rate 0.84% among 340,000. AID 602410;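 active = B-score under library mean minus 4 SD, starting fluorescence ratio at most library mean plus 5 SD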;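 also: more negative B-score means stronger inhibition of thallium flux through KCNK3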
Target sequence (O14649 whole entry, looked up): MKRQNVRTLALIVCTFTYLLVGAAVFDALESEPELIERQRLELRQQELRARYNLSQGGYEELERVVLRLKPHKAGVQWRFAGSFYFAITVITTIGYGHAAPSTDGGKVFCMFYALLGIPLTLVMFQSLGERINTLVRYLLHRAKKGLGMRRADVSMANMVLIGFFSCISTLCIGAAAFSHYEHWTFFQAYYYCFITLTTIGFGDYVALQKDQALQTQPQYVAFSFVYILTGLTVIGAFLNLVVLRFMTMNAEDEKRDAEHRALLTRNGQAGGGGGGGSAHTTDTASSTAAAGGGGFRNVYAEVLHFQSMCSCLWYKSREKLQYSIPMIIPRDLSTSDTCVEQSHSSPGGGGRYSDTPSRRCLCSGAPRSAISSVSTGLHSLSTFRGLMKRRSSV
KCC2 secondary: confirmation of human KCC2 transport modulators. hit rate 15% among 3,700. normalised thallium flux (F/F0 slope) at 10 µM. shares compounds with Cl transport mod. HEK293-KCC2, thallium flux, FluoZin2 fluorescence; active compounds read high;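 active = thallium flux slope above the same plate's solvent-only control mean plus 3 SD; inconclusive = the two replicate wells disagree; inactive = no significant difference from solvent-only control wells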
KCC2 bumet counter: bumetanide-insensitive thallium flux in KCC2 cells with ouabain, counter-screen; shares compounds with Cl transport mod; HEK293-KCC2 + bumetanide/ouabain, thallium flux FluoZin2; active compounds read high; normalized thallium flux at 10 µM; hit rate 49% among 3,700; AID 1714;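 active = thallium entry rate above the same plate's blocked-transporter control wells by more than 3 SD; inconclusive = the two repeat wells disagree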;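 also: raw slope of fluorescence over initial fluorescence between 10 and 20 s after thallium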
KCC2 sec2: confirmation of human KCC2 transport modulators. shares compounds with Cl transport mod. HEK293-KCC2, thallium flux FluoZin2 fluorescence; actives lie on both sides; F/F0 rise rate, 10–20 s post-thallium. normalized thallium flux at 10 µM. hit rate 23% among 3,700;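 active = thallium flux slope more than 3 SD above or below the plate's solvent-only control mean, mostly below; inconclusive = the two repeat wells disagreed; inactive = no significant shift from solvent-only controls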
HEK293 Tl flux: counter-screen for KCC2 modulators: effect in parental HEK293 cells. thallium flux FluoZin2, ouabain; baseline-ratio fluorescence slope, 10–20 s after thallium. hit rate 46% among 3,700. thallium flux rate (normalised fluorescence) at 10 µM. shares compounds with Cl transport mod;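 active = thallium flux rate significantly above the same plate's solvent-only control wells, beyond their mean plus 3 SD; inconclusive = the two replicate wells gave conflicting results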
KCC2 retest ouab: confirmation of human KCC2 modulators with ouabain | shares compounds with Cl transport mod | HEK293-KCC2, thallium flux FluoZin2 fluorescence; bidirectional: low = inhibitor, high = activator | raw Tl+ flux slope (below DMSO = inhibition, above = activation) at 10 µM | hit rate 48% among 3,700;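 active = thallium flux slope beyond 3 SD from same-plate DMSO control mean in most replicates, usually higher, sometimes lower; inconclusive = repeat tests gave conflicting results; inactive = no significant difference from controls in most replicates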;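 also: slope of initial-normalized fluorescence between seconds 10 and 20 after thallium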
HEK293 Tl flux2: parental HEK flux effect, counter-screen 2. shares compounds with Cl transport mod. HEK293 parental, thallium flux FluoZin-2 fluorescence slope. thallium flux slope at 10 µM. hit rate 33% among 3,700;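 active = thallium flux slope above the same plate's solvent-control mean plus 3 SD in both duplicate wells; inconclusive = duplicate wells that disagreed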;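 also: run without ouabain in cells lacking the KCC2 cotransporter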
Hits are given with their value; - = inactive; ? = inconclusive; . = no result given. Only some compounds are listed: those with a hit (about 4.1% of all), similar ones and a draw of the others.

SMILES	KCNQ1 block	KCNQ1 pot	Cl transport mod	hERG rescue	KCNK9 inh	KCNK3 block	KCC2 secondary	KCC2 bumet counter	KCC2 sec2	HEK293 Tl flux	KCC2 retest ouab	HEK293 Tl flux2
Cc1cccc(C)c1NC(=O)CN(C)C(C)C(=O)NCC(=O)Nc1ccc(F)c(F)c1F (stereo not drawn)	.	.	.	.	.	-	.	.	.	.	.	.
CC1(C)Cc2c(C#N)c(NCCc3ccccc3)nc(-c3ccco3)c2CO1	-	-	-	-	-	-	-	-	-	-	-	-
C(=N\Nc1nc2ccccc2[nH]1)/c1ccc2c(c1)OCO2	-	-	-	-	-	-	.	.	.	.	.	.
O=Nc1c(O)n(Cc2ccc(Cl)cc2)c2ccccc12	-	-	-	-	-	-	.	.	.	.	.	.
CSC(=NCc1ccc(F)cc1)NS(=O)(=O)c1cccs1	-	-	-3.77	-	-	-	-	?	0.0252	-	0.0151	-
Cc1ccc(S(=O)(=O)Nc2ccccc2C(=O)N2CCCCC2)cc1	-	-	.	-	-	-	.	.	.	.	.	.
Cc1nc(C)c(C(=O)OCC(=O)NCc2ccccc2)s1	.	.	.	.	.	-	.	.	.	.	.	.
O=C(NC(=S)Nc1ccc2c(c1)OCCO2)c1cccc2ccccc12	-	-	11.4	-	-	-	?	0.0862	-	0.0345	0.0566	0.0157
CC(C)C1C(c2ccccc2)N(C)C(c2ccccc2)CC1(O)c1ccccc1 (stereo not drawn)	-	-	.	-	-	-	.	.	.	.	.	.
CC(C)Cn1c(N)c(C(=O)COC(=O)c2ccc(O)cc2O)c(=O)n(C)c1=O	-	-	.	-	-	-	.	.	.	.	.	.
Cc1ccc(/C=C2/Sc3ccc(C(=O)NCCN4CCOCC4)cc3NC2=O)cc1	-	-	.	-	-	-	.	.	.	.	.	.
CCSc1nnc(-c2cc(Br)ccc2N=Cc2c(C)[nH]n(-c3ccccc3)c2=O)c(=O)[nH]1	-	-	4.6	-	-	-	-	0.0144	-	0.0133	-	0.012
CCOc1ccccc1CN1CCNC(=O)C1CC(=O)NCc1nc(C)cs1 (stereo not drawn)	-	-	.	-	-	-	.	.	.	.	.	.
O=C(NCCCCc1ccccc1)C1CC(c2ccccc2[N+](=O)[O-])=NO1 (stereo not drawn)	-	-	-6.4	-	-	-	-	-	0.021	-	0.013	-
O=C(Nc1ccccc1)Nc1cnccn1	-	-	.	-	-	-	.	.	.	.	.	.
Fc1ccc(NC(=S)NNc2ncc(C(F)(F)F)cc2Cl)c(F)c1	-	-	53	-	-	-	-	0.038	?	0.032	0.035	0.022
Cc1ccc(C(=O)NC(=S)Nc2cccc3nsnc23)cc1	-	-	-	-	-	-	.	.	.	.	.	.
CCOC(=O)C1(C(=O)OCC)NC(=O)CC1CC(C)C (stereo not drawn)	.	.	.	.	.	-	.	.	.	.	.	.
COCCNC(=O)c1onc(CSc2cc(C)ccc2C)c1C(=O)O	-	-	-	-	-	-	.	.	.	.	.	.
COc1ccc(C2/C=C\CN(C(=O)CC(C)C)CC(=O)N2Cc2ccc(F)cc2)cc1 (stereo not drawn)	-	-	-3	-	-	-	-	-	0.025	0.0059	-	-
COc1cc(C2Nc3cc(C)c(C)cc3NC3=C2C(=O)CC(C)(C)C3)ccc1OC(C)=O (stereo not drawn)	-	-	.	-	-	-	.	.	.	.	.	.
O=C(NC(=S)NCc1cccnc1)c1cc2ccccc2o1	-	-	41.5	-	-	-	0.0302	0.0881	0.0493	0.0488	0.0534	0.0481
Cc1[nH]n(C2=NCCS2)c(=O)c1N=Nc1cccc(C(F)(F)F)c1	-	-	21	-	-	-	-	0.075	0.049	0.034	0.055	0.035
CC1Cc2ccccc2N1C(=O)CN(C)S(=O)(=O)c1cccc2cccnc12 (stereo not drawn)	-	-	.	-	-	-	-	-	0.023	-	?	-
Cc1cccc(-c2nc(CS(=O)CC(=O)N3CCc4ccccc4C3)c(C)o2)c1 (stereo not drawn)	-	-	.	-	-	-	-	-	?	-	?	-
SMILES	KCNQ1 block	KCNQ1 pot	Cl transport mod	hERG rescue	KCNK9 inh	KCNK3 block	KCC2 secondary	KCC2 bumet counter	KCC2 sec2	HEK293 Tl flux	KCC2 retest ouab	HEK293 Tl flux2
CN1/C(=C\C(=O)COc2ccc3c(c2)OCO3)C(C)(C)c2ccccc21	-	-	-4	-	-8	-	-	-	0.025	-	?	-
COc1ccccc1N1CCN(Cc2cc(=O)c(OCC#N)co2)CC1	-	-	.	-	-	-	.	.	.	.	.	.
COc1ccc(S(=O)(=O)N(CCc2ccccc2)CC(N)=O)cc1	-	-	-	-	-	-	.	.	.	.	.	.
CCN(CC)C(=S)NC(=O)c1ccc(F)cc1	-	-	34	-	-	-	-	0.052	0.049	0.033	0.047	0.042
COC(=O)c1ccc(NC(=O)c2cc(-c3ccncc3)nc3ccccc23)cc1	.	.	.	.	.	-	.	.	.	.	.	.
Cc1ccccc1OCC(=O)Nc1ccc2[nH]ncc2c1	-	-	.	-	-	-	.	.	.	.	.	.
CC1Cc2ccccc2N1C(=O)CSc1nnnn1Cc1ccccc1 (stereo not drawn)	-	-	-3.6	-	-	-	-	-	0.023	-	0.015	-
CCOCc1c(C(=O)OCC(=O)NCc2ccc(F)cc2)oc2ccccc12	.	.	.	.	.	-	.	.	.	.	.	.
COC(=O)CCNC(=O)c1ccc2nc(Cc3ccc(OC)c(OC)c3)oc2c1	-	-	.	-	-	-	.	.	.	.	.	.
Cc1ccc(S(=O)(=O)N(C)C)cc1NC(=O)COC(=O)c1ccc2c(=O)n3c(nc2c1)CCC3	-	-	.	-	-	-	.	.	.	.	.	.
CC1CCCCC1NC(=S)NC(=O)c1cccs1 (stereo not drawn)	-	20	117	5.2	-	-	0.0272	0.14	-	0.0578	0.0639	0.0175
O=C(NCc1ccccc1)c1nc2c(nnn2Cc2cccc(Cl)c2)c(=O)[nH]1	-	-	-5.13	-	-	-	-	-	0.0236	0.00625	0.013	?
COC(=O)NCC12CC3CC(C1)CC(CNC(=O)OC)(C3)C2	-	-	-	-	-	-	-	-	-	-	-	-
Cn1c(CSc2nc3ccccc3s2)nc2ccccc21	-	-	-4.4	-	-	-	-	-	0.0244	-	?	-
